TAAR1 ag: human TAAR1 agonism; Q96RJ0; CHO RD-HGA16 TAAR1, Fluo-8 calcium fluorescence; vehicle wells 0%, saturating PEA agonist 100%; activation, % at 3 µM; actives 0.99% (n = 360,000); AID 624467;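 active means activation above the mean activation of all test compounds in the run plus 3 SD, cut at about 38% in these data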
Target sequence (Q96RJ0 whole entry, looked up): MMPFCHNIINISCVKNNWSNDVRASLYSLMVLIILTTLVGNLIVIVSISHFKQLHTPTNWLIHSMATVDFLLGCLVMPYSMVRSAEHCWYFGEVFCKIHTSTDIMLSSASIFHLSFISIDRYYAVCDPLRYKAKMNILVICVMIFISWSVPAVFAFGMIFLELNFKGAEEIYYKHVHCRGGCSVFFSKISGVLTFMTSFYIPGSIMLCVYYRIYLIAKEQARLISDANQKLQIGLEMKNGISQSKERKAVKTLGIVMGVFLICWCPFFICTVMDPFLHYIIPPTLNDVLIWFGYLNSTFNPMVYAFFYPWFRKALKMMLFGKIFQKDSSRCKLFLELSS
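Assay system: CHO-derived RD-HGA16 cells with stable Gα16 and human TAAR1; timing: 17-24 h seeding, 75 min 37 °C dye, 30 min RT; read-out: % activation from peak over basal fluorescence ratio, DMSO-to-PEA scaled; measured by: kinetic Fluo-8 calcium fluorescence; benchmarks: low control DMSO, high control PEA (EC100); doses: 3 µM single concentration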
GPR7 antag: antagonists of human GPR7 (neuropeptides B/W receptor 1); inhibition, % at 4.4 µM; GPR7-expressing cells, fluorescence antagonist assay; actives 1.1% (n = 290,000); P48145; in the data active means inhibition above about 16%, passing the limit was not always enough;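 further: cells stimulated with the agonist NPW; 0% = agonist with vehicle and 100% = vehicle without agonist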
TAAR1 antagonist: antagonists of human TAAR1. Q96RJ0. CHO RD-HGA16 TAAR1, Fluo-8 calcium fluorescence, antagonist. inhibition, % at 3 µM. actives 1.5% (n = 360,000). AID 624466;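 active means inhibition above a per-plate cutoff, the mean inhibition of test compounds on that plate plus 3 SD, cut at about 49% in these data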;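 further: 0% = DMSO plus EC80 beta-PEA response and 100% = DMSO alone without agonist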
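test system = CHO RD-HGA16 cells bearing hTAAR1 | replication = singlicate | controls = DMSO-only wells and EC80 β-PEA-stimulated wells | reagent = EC80 β-phenethylamine stimulus | read-out basis = percent inhibition of PEA-evoked calcium signal, max/basal emission ratio | schedule = seeding 17-24 h prior, 75-min 37 °C, 30-min RT dye loading | signal = kinetic Fluo-8 calcium fluorescence measurement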
OX1R antag-1: blocks the human orexin 1 receptor | AID 434989 | O43613 | CHO/OX1R cells, Fluo-8 calcium fluorescence, orexin A | inhibition, % at 5 µM | actives 0.43% (n = 330,000);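 active means inhibition above its plate's threshold, mean inhibition of all tested compounds on the plate plus 3 SD, cut at about 37% in these data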;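 further: 0% = orexin A challenge wells and 100% = SB-334867-A antagonist wells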
OX1R antag-2: OX1R (human) antagonism. O43613. inhibition, % at 6.6 µM. actives 1.8% (n = 330,000). AID 485270. OX1R-expressing cells, FRET antagonist read-out; in the data active means inhibition mostly above about 38%, no sharp cut-off; inactive means mostly below about 40%;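 further: 0% = agonist challenge alone and 100% = reference antagonist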
CHO parental Ca: counter-screen: ATP calcium response change in parental CHO cells; parental CHO-K1, ATP-induced calcium, Fluo-8 fluorescence; inhibition, % at 5.6 µM; actives 0.63% (n = 330,000);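 active means inhibition above that plate's mean sample inhibition plus 3 SD, cut at about 26% in these data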;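 further: 0% = ATP-challenged DMSO wells and 100% = DMSO wells without ATP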
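Measured by: calcium-sensitive Fluo-8 fluorescence / Test system: CHO parental line / Controls: ATP-challenged DMSO wells low, unchallenged DMSO wells high / Measure: % inhibition / Compound: single nominal dose of 5.6 µM per compound / Replicates: single well per compound, no replicates / Reagent: ATP as calcium-mobilizing challenge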
OX1R Fluo8 conf: confirmation of human orexin 1 receptor antagonists | inhibition, % at 5 µM | actives 38% (n = 1,100) | AID 492963 | shares compounds with OX1R antag-1 | CHO/OX1R cells, orexin A calcium Fluo-8 fluorescence; in the data active means inhibition above about 29%;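 further: 0% = agonist challenge alone and 100% = reference antagonist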
CHO Ca counter: signal in parental CHO cells, OX1R antagonist counter-screen; shares compounds with OX1R antag-1; parental CHO-K1, ATP-induced calcium, Fluo-8 fluorescence; inhibition, % at 5.6 µM; actives 9.3% (n = 1,100); AID 492965;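 active means inhibition above a per-plate limit, the mean inhibition of that plate's test compounds plus 3 SD, cut at about 25% in these data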;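 further: 0% = ATP challenge with DMSO and 100% = DMSO without ATP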
nonsel antag count: nonselective antagonism, TAAR1 counter-screen. counterscreen cell line, calcium fluorescence, antagonist mode. inhibition, % at 3 µM. actives 77% (n = 2,400). AID 651780. shares compounds with TAAR1 antagonist; in the data active means inhibition above about 22%;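 further: CHO-Ga16 host cells stimulated with ATP at an EC80 level; 0% = agonist EC80 plus vehicle and 100% = vehicle without agonist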
TAAR1 antag conf: confirmation of human TAAR1 antagonists. shares compounds with TAAR1 antagonist. TAAR1-expressing cells, fluorescence antagonist read-out. inhibition, % at 3 µM. actives 40% (n = 2,400); in the data active means inhibition above about 49%;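 further: CHO-Ga16 host cells challenged with agonist PEA near its EC80; 0% = agonist at EC80 plus vehicle and 100% = vehicle with no agonist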
Ga16 ag counter-1: nonselective Ga16 agonist in TAAR1 antagonist counter-screen; shares compounds with TAAR1 antagonist; Ga16-expressing cells, calcium fluorescence, agonist counterscreen; activation, % at 3 µM; actives 18% (n = 2,400); in the data active means activation above about 12%;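 further: 0% = vehicle wells and 100% = saturating stimulus response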
TAAR1 ag count: counter-screen for human TAAR1 antagonists: TAAR1 agonists. shares compounds with TAAR1 antagonist. activation, % at 3 µM. AID 651955. hTAAR1 cell line, fluorescence activation, agonist mode. actives 2% (n = 2,400); in the data active means activation above about 37%;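 further: CHO cells stably expressing TAAR1 with calcium dye readout; 0% = DMSO vehicle and 100% = full agonist response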
TAAR1 ag confirm: human TAAR1 agonism, confirmed | shares compounds with TAAR1 ag | CHO RD-HGA16 TAAR1, Fluo-8 calcium fluorescence; scaled: DMSO 0%, maximal phenethylamine 100% | activation, % at 3 µM | actives 82% (n = 2,400);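 active means activation above a cutoff set at the run's mean compound activation plus 3 SD, cut at about 39% in these data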
Ga16 ag counter-2: counter-screen for TAAR1 agonists: nonselective agonists in parental cells; shares compounds with TAAR1 ag; CHO-Ga16 parental, Fluo-8 calcium fluorescence; normalized to maximal ATP response, DMSO zero; activation, % at 3 µM; actives 50% (n = 2,400); AID 651787;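 active means activation above the run cutoff, the mean activation over all tested wells plus 3 SD, cut at about 12% in these data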;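 further: 0% = DMSO wells and 100% = maximal ATP response on the peak over basal ratio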
TAAR1 desensitize: counter-screen for human TAAR1 agonists: agonists that desensitize TAAR1 | shares compounds with TAAR1 ag | CHO RD-HGA16 hTAAR1, Fluo-8 calcium, beta-PEA response inhibition | inhibition, % at 3 µM | actives 46% (n = 2,400) | AID 651951;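 active means inhibition above the run cutoff, the mean inhibition of all test compounds plus 3 SD, cut at about 49% in these data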;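 further: beta-PEA stimulus applied at its EC80; loss of beta-PEA calcium signal after compound pretreatment read as receptor desensitization; 0% = DMSO with beta-PEA at EC80 and 100% = DMSO alone without agonist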
Ga16 antag count: counter-screen for TAAR1 agonists: nonselective Ga16 antagonists | actives 39% (n = 2,400) | AID 651952 | CHO-Ga16 ATP-induced calcium, Fluo-8 fluorescence | shares compounds with TAAR1 ag | inhibition, % at 3 µM;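 active means inhibition above the plate's mean compound inhibition plus 3 SD, computed per plate, cut at about 22% in these data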;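 further: 0% = EC80 ATP with DMSO and 100% = DMSO wells without ATP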
* = called active by the depositor. The list is not random: actives were taken first. Their share in the collection is about 4.6%.

Screening COc1ccc([C@H]2CC(=O)C[C@@H](CCn3cccn3)O2)cc1 returned TAAR1 ag 2.1 and TAAR1 antagonist -7.5.
For Cc1ccc(C)c(Cn2nnc(C(=O)Nc3ccc4c(c3)OCCO4)c2N)c1 the results were TAAR1 ag 102.0*, TAAR1 antagonist 66.9*, OX1R antag-1 22.5, OX1R antag-2 5.8, CHO parental Ca 15.0, OX1R Fluo8 conf 36.0*, CHO Ca counter 20.2, TAAR1 ag confirm 105.2*, Ga16 ag counter-2 54.5*, TAAR1 desensitize 63.4* and Ga16 antag count 29.6*.
Screening NCc1csc(Nc2ccc(C(=O)c3ccccc3)cc2)n1 returned TAAR1 ag 7.1 and TAAR1 antagonist 6.8.
For CC(NS(=O)(=O)c1cccc(Cl)c1)C(=O)Nc1ccc(-c2nc3ccccc3s2)cc1 (configuration not stated) the results were TAAR1 ag 24.7, GPR7 antag -6.5, TAAR1 antagonist 64.2*, OX1R antag-1 33.5, OX1R antag-2 55.2, CHO parental Ca -3.8, OX1R Fluo8 conf 11.6, CHO Ca counter -7.8, nonsel antag count 36.7*, TAAR1 antag conf 44.6, Ga16 ag counter-1 12.3* and TAAR1 ag count 24.5.
`COc1ccc(C(=O)NNC(=S)NC(=O)c2cccs2)cc1` gave TAAR1 ag 102.7*, GPR7 antag -0.8, TAAR1 antagonist 36.6, OX1R antag-1 21.8, OX1R antag-2 18.7, CHO parental Ca 17.8, OX1R Fluo8 conf 0.2, CHO Ca counter -3.4, TAAR1 ag confirm 66.7*, Ga16 ag counter-2 40.0*, TAAR1 desensitize 24.7 and Ga16 antag count 25.7*.
`COc1ccc(C(=O)NC(=S)NNC(=O)c2cccc(C)c2)cc1` gave TAAR1 ag 169.8*, TAAR1 antagonist 104.0*, OX1R antag-1 36.3, OX1R antag-2 10.9, CHO parental Ca 23.9, OX1R Fluo8 conf 31.4*, CHO Ca counter 12.8, TAAR1 ag confirm 148.0*, Ga16 ag counter-2 122.0*, TAAR1 desensitize 106.4* and Ga16 antag count 74.3*.

Screens from PubChem.
